In ChEMBL document CHEMBL1133527, “Exploring the structural basis of neurotoxicity in C(17)-polyacetylenes isolated from water hemlock” (J Med Chem, 2000):

Tests used:
Mus musculus = assay: Acute toxicity against mice after ip administration; assay type: organism-based; settings: in vivo
[1] = biological target: GABA-A receptor; anion channel; assay: Tested for inhibition of specific binding of [3H]-EBOB to GABA-Gated Chloride channels of Gamma-aminobutyric acid A receptor in rat brain cortex (Potency expressed as IC50); assay type: tissue-based
Summary of the method: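 Washed cortical membranes from SD rats (7 weeks), prepared in 50 mM Tris-HCl pH 7.4 and stored at -80 °C, equivalent to 5 mg tissue, incubated with 3 nM [3H]EBOB and test agent at 25 °C for 1 h. Bound ligand collected by filtration on polyethylenimine-treated GF/B filters and counted by scintillation. IC50 from dose-response curves run in duplicate.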

SMILES	LD50 (Mus musculus) [mg kg-1 i.p.]	IC50 [1] [µM]
CCC[C@@H](O)/C=C/C=C/C=C/C#CC#CCCCOC(C)=O	1.9	1.1
CCCC(O)/C=C/C=C/C=C/C#CC#CCCCO (stereo not given)	38.6	2.01
CCCCCCC[C@H](O)/C=C/C#CC#CCCCO	> 105	7.87
CCC[C@@H](O)/C=C/C=C/C=C/C#CC#CCCC=O	4.9	2.22
CCCCC[C@H](O)/C=C/C=C/C#CC#CCCCO	9.5	1.15
CCC[C@@H](O)/C=C/C=C/C=C/C#CC#CCCC(=O)O	0.76	0.3
CCCC#CC#C/C=C/C=C/[C@@H](O)CCCCC	> 97.6	> 10
CCCCCC(=O)/C=C/C=C/C#CC#CCCCO	> 25.8	> 10
CCCCCCC/C=C\CC#CC#CCCCO	> 24.6	> 10
CCC[C@H](/C=C/C=C/C=C/C#CC#CCCCOC)OC	> 57.2	> 10
CCC[C@@H](O)/C=C/C=C/C=C/C#CC#CCCCOC	10.6	6.79
CCC[C@H](/C=C/C=C/C=C/C#CC#CCCCOC(C)=O)OC(C)=O	15.7	> 10
CCCCNC(=O)CCC#CC#C/C=C/C=C/C=C/[C@H](O)CCC	4.9	> 10
CCCC(=O)CC/C=C/C=C/C#CC#CCCCO	1.1	3.64
CCCC(=O)/C=C/C=C/C=C/C#CC#CCCCO	7.6	3.05
CCC[C@@H](O)/C=C/C=C/C=C/C#CC#CCCC(=O)OC	1.6	0.42
CCCCCC/C=C/C=C/C#CC#CCCCO	> 37.8	> 10
CCC[C@@H](O)/C=C/C=C/C=C/C#CC#CCCCO [CICUTOXIN]	2.8	0.54
C=C[C@@H](O)C#CC#C[C@@H](O)/C=C\CCCCCCC [FALCARINDIOL]	> 200	> 10
CCC[C@@H](O)/C=C/C=C/C=C/C#CC#CCCC(N)=O	1.1	1.56
CCCCC[C@H](O)/C=C/C=C/C#CCCCO	> 70.8	> 10
CCCCCCC/C=C\C(=O)C#CC#CCCCO	> 26	> 10
CCCCCC(O)/C=C/C=C/C#CC#CCCCO (stereo not given)	7.7	–
CCC[C@H](/C=C/C=C/C=C/C#CC#CCCCO)OC(C)=O	2.8	> 10
C=C(C)[C@@H]1[C@H]2OC(=O)[C@@H]1[C@]1(O)C[C@H]3OC34C(=O)O[C@H]2[C@@]41C.CC(C)(O)[C@@H]1[C@H]2OC(=O)[C@@H]1[C@]1(O)C[C@H]3OC34C(=O)O[C@H]2[C@@]41C (stereo not given in full) [PICROTOXIN]	–	1.31
CCCCCCC/C=C\[C@H](O)C#CC#CCCCO	> 393	6.01
